The subject of data set [1] is Staphylococcus aureus. The data set is described as follows: Antibacterial activity against methicillin-sensitive Staphylococcus aureus ATCC 29213 measured after 16 to 18 hrs. It is filed as functional. The note with it: time 16-18 hrs. In a few lines:
(§1)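 Broth microdilution MIC. Strains grown on MHA; a single colony was grown overnight in CA-MHB at 37 °C with shaking for 18–24 h. Cultures were diluted by OD600 to ~10⁶ cfu/mL and exposed to compound at […]. Plates were incubated at 37 °C for 16-18 h. MIC = lowest concentration with no visible growth. Levofloxacin was the reference. Three independent runs, each in duplicate.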

Data set [2] concerns Staphylococcus aureus. The data set can be described thus: Antibacterial activity against methicillin-resistant Staphylococcus aureus NR100 measured after 16 to 18 hrs. It is filed as functional. As to conditions: time 16-18 hrs. In a few lines:
as §1

Data set [3] has as its system Staphylococcus aureus. The data set can be described thus: Antibacterial activity against methicillin-resistant Staphylococcus aureus NR119 measured after 16 to 18 hrs. It is filed as functional. As to conditions: time 16-18 hrs. The method, boiled down: as §1
The test system of data set [4] is Staphylococcus aureus. The data set is described as follows: Antibacterial activity against methicillin-resistant Staphylococcus aureus NR10129 measured after 16 to 18 hrs. As to conditions: time 16-18 hrs. The class given is functional. The method, boiled down: as §1
Data set [5] deals with Staphylococcus aureus. The data set is described as follows: Antibacterial activity against methicillin-resistant Staphylococcus aureus NR10198 measured after 16 to 18 hrs. The class given is functional. As to conditions: time 16-18 hrs. The method, boiled down: as §1
For data set [6], the system named is Staphylococcus aureus. The data set can be described thus: Antibacterial activity against methicillin-resistant Staphylococcus aureus NR10192 measured after 16 to 18 hrs. The note with it: time 16-18 hrs. It is filed as functional. In a few lines: as §1
For data set [7], the system named is Staphylococcus aureus. The data set can be described thus: Antibacterial activity against methicillin-resistant Staphylococcus aureus NR10186 measured after 16 to 18 hrs. It is filed as functional. As to conditions: time 16-18 hrs. The method, boiled down:
as §1

Data set [8] concerns Staphylococcus aureus. The data set can be described thus: Antibacterial activity against methicillin-resistant Staphylococcus aureus NR10193 measured after 16 to 18 hrs. It is filed as functional. As to conditions: time 16-18 hrs. In a few lines:
as §1

The test system of data set [9] is Staphylococcus aureus. The data set can be described thus: Antibacterial activity against methicillin-resistant Staphylococcus aureus NR10194 measured after 16 to 18 hrs. The class given is functional. The note with it: time 16-18 hrs. In a few lines: as §1
The subject of data set [10] is Staphylococcus aureus. The data set can be described thus: Antibacterial activity against methicillin-resistant Staphylococcus aureus NR10191 measured after 16 to 18 hrs. The class given is functional. The note with it: time 16-18 hrs. In a few lines:
as §1

Data set [11] has as its system Staphylococcus aureus. The data set can be described thus: Antibacterial activity against vancomycin-resistant Staphylococcus aureus VRS1 measured after 16 to 18 hrs. The class given is functional. As to conditions: time 16-18 hrs. The method, boiled down: as §1
The subject of data set [12] is Staphylococcus aureus. The data set can be described thus: Antibacterial activity against vancomycin-resistant Staphylococcus aureus VRS4 measured after 16 to 18 hrs. It is filed as functional. As to conditions: time 16-18 hrs. The method, boiled down:
as §1

Data set [13] concerns Staphylococcus aureus. The data set can be described thus: Antibacterial activity against vancomycin-resistant Staphylococcus aureus VRS12 measured after 16 to 18 hrs. The class given is functional. As to conditions: time 16-18 hrs. The method, boiled down:
as §1

The test system of another data set is Escherichia coli. The data set can be described thus: Antibacterial activity against Escherichia coli ATCC 25922 measured after 16 to 18 hrs. The class given is functional. As to conditions: time 16-18 hrs. In a few lines:
as §1

Data set [14] concerns Staphylococcus aureus. The data set can be described thus: Antibacterial activity against Staphylococcus aureus ATCC 29213 measured after 16 to 18 hrs. As to conditions: time 16-18 hrs. It is filed as functional. The method, boiled down: as §1
The test system of another data set is Klebsiella pneumoniae. The data set can be described thus: Antibacterial activity against Klebsiella pneumoniae BAA-1705 measured after 16 to 18 hrs. The class given is functional. The note with it: ATCC BAA-1705, time 16-18 hrs. In a few lines: as §1
The subject of another data set is Acinetobacter baumannii. The data set is described as follows: Antibacterial activity against Acinetobacter baumannii BAA1605 measured after 16 to 18 hrs. As to conditions: time 16-18 hrs. It is filed as functional. In a few lines:
as §1

Another data set deals with Pseudomonas aeruginosa. The data set can be described thus: Antibacterial activity against Pseudomonas aeruginosa ATCC 27853 measured after 16 to 18 hrs. It is filed as functional. The note with it: time 16-18 hrs. In a few lines:
as §1

Data set [15] deals with Mycobacterium tuberculosis. The data set is described as follows: Antitubercular activity against Mycobacterium tuberculosis H37Rv ATCC 27294 measured after 7 days by broth microdilution method. The class given is functional. As to conditions: H37Rv ATCC 27294, 168 h, time 7 day. The method, boiled down:
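H37Rv in Middlebrook 7H9 with 10% ADC, 0.2% glycerol, 0.05% Tween-80. Inoculum ~10⁶ cfu/mL set by OD600. Twofold serial dilutions, 0.0064–0.00005 g/100 mL. Incubated at 37 °C for 7 days, then Presto blue resazurin read-out. MIC = lowest concentration inhibiting visible growth. Triplicate runs, each in duplicate.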

The subject of data set [16] is Mycobacteroides abscessus. The data set can be described thus: Antimycobacterial activity against Mycobacterium abscessus ATCC 19977 by broth microdilution method. The class given is functional. The method, boiled down:
(§2)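 Broth microdilution MIC in Middlebrook 7H9 with 10% ADC-Tween-80 (BSA, dextrose, 0.2% glycerol, 0.05% Tween-80). Inoculum ~10⁶ cfu/mL set by OD600. Compounds were twofold serially diluted, 0.0064–0.00005 g/100 mL (DMSO stocks). Presto blue resazurin dye was used as read-out. MIC = lowest concentration inhibiting visible growth. Triplicate runs, each in duplicate.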

Data set [17] has as its system Mycolicibacterium fortuitum. The data set can be described thus: Antimycobacterial activity against Mycobacterium fortuitum ATCC 6841 by broth microdilution method. It is filed as functional. The method, boiled down:
as §2

Another data set relates to Mycobacteroides chelonae. The data set can be described thus: Antimycobacterial activity against Mycobacterium chelonae ATCC 35752 by broth microdilution method. The class given is functional. In a few lines:
as §2

Data set [18] can be described thus: Cytotoxicity against African green monkey Vero cells assessed as reduction in cell viability measured after 72 hrs by MTT assay. It is filed as cell-based. As to conditions: chlorocebus sabaeus. In a few lines: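 Vero cells (ATCC CCL-81), ~10³ cells/well, held 24 h at 37 °C in 5% CO₂. Compound at 100–5 mg/L for 72 h. MTT was added for 4 h, formazan dissolved in DMSO, OD read at 540 nm. CC50 = concentration giving 50% viability reduction. Doxorubicin was the positive control. Triplicate.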

Data set [19] is described as follows: Selectivity index, ratio of CC50 for cytotoxicity against African green monkey Vero cells to MIC for antibacterial activity against Staphylococcus aureus ATCC 29213. The class given is toxicity, cell-based. As to conditions: read-out: Selectivity Index. In a few lines:
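SI = Vero CC50 (MTT, 72 h) divided by MIC against S. aureus ATCC 29213 (CA-MHB broth microdilution, 16-18 h, 37 °C).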

In brackets after ≈: the same amount, converted by molar mass. Bounds are passed on as bounds.

This passage reports MIC, CC50 and selectivity ratio results from ChEMBL document CHEMBL4706624, “Synthesis and evaluation of new quinazoline-benzimidazole hybrids as potent anti-microbial agents against multidrug resistant Staphylococcus aureus and Mycobacterium tuberculosis” (Eur J Med Chem, 2021).

Turning to `CCCCCCCCCC(=O)N[C@@H](Cc1c[nH]c2ccccc12)C(=O)N[C@H](CC(N)=O)C(=O)N[C@@H](CC(=O)O)C(=O)N[C@@H]1C(=O)NCC(=O)N[C@@H](CCCN)C(=O)N[C@@H](CC(=O)O)C(=O)N[C@H](C)C(=O)N[C@@H](CC(=O)O)C(=O)NCC(=O)N[C@H](CO)C(=O)N[C@@H]([C@H](C)CC(=O)O)C(=O)N[C@@H](CC(=O)c2ccccc2N)C(=O)O[C@@H]1C`, the MIC in the data set on Staphylococcus aureus [1] was found to be 1 µg/mL (≈ 0.617 µM); in the data set with Staphylococcus aureus [2], 1 µg/mL (≈ 0.617 µM); against Staphylococcus aureus [3] it was 1 µg/mL (≈ 0.617 µM); against Staphylococcus aureus [4], 0.5 µg/mL (≈ 0.309 µM); in the data set with Staphylococcus aureus [5], 0.5 µg/mL (≈ 0.309 µM); in the data set with Staphylococcus aureus [6] it was 1 µg/mL (≈ 0.617 µM). For the same compound, the MIC against Staphylococcus aureus [7] stood at 0.5 µg/mL (≈ 0.309 µM); with Staphylococcus aureus [8] it was 1 µg/mL (≈ 0.617 µM); in the data set with Staphylococcus aureus [9], 0.5 µg/mL (≈ 0.309 µM); against Staphylococcus aureus [10], 1 µg/mL (≈ 0.617 µM); against Staphylococcus aureus [11] it was 1 µg/mL (≈ 0.617 µM); against Staphylococcus aureus [12], 0.5 µg/mL (≈ 0.309 µM). The compound also had an MIC with Staphylococcus aureus [13] of 0.5 µg/mL (≈ 0.309 µM).
`Fc1ccc2[nH]c(-c3ccc(Nc4nc(-c5ccccc5)nc5ccccc45)cc3)nc2c1`: the MIC is over 64 µg/mL against Escherichia coli; 4 µg/mL (≈ 9.27 µM) in the data set on Staphylococcus aureus [14]; over 64 µg/mL in the data set on Klebsiella pneumoniae; over 64 µg/mL in the data set with Acinetobacter baumannii; over 64 µg/mL in the data set with Pseudomonas aeruginosa; over 64 µg/mL in data set [15]. The MIC in data set [16] was over 64 µg/mL; in data set [17], over 64 µg/mL; against Mycobacteroides chelonae it was 32 µg/mL (≈ 74.2 µM). Also, in data set [18], the CC50 at 72 h is 40 µg/mL (≈ 92.7 µM). In data set [19], the selectivity ratio amounted to 10.
Take `O=C(Nc1ccc2nc(-c3cnc4c(Cl)cccc4c3)[nH]c2c1)c1ccc(Nc2nc(-c3ccccc3)nc3ccccc23)cc1`: the MIC with Escherichia coli was over 64 µg/mL; in the data set with Staphylococcus aureus [14], over 64 µg/mL; against Klebsiella pneumoniae, over 64 µg/mL; against Acinetobacter baumannii it was over 64 µg/mL; against Pseudomonas aeruginosa, over 64 µg/mL; in data set [15], 16 µg/mL (≈ 25.9 µM). The MIC (in data set [16]; in data set [17]; against Mycobacteroides chelonae) was over 64 µg/mL in each case. Also, the CC50 at 72 h in data set [18] is over 100 µg/mL. In [19], the selectivity ratio was over 6.25.
With `Clc1ccc(-c2nc(Nc3ccc(-c4nc5ccccc5[nH]4)cc3)c3ccccc3n2)cc1`, the MIC against Escherichia coli is over 64 µg/mL; against Staphylococcus aureus [14], 4 µg/mL (≈ 8.93 µM); in the data set with Klebsiella pneumoniae, over 64 µg/mL; against Acinetobacter baumannii it was over 64 µg/mL; with Pseudomonas aeruginosa, over 64 µg/mL; against Staphylococcus aureus [1], 8 µg/mL (≈ 17.9 µM). Also, the MIC in the data set on Staphylococcus aureus [2] was 8 µg/mL (≈ 17.9 µM); against Staphylococcus aureus [3] it was 32 µg/mL (≈ 71.4 µM); against Staphylococcus aureus [4] it was 8 µg/mL (≈ 17.9 µM); in the data set on Staphylococcus aureus [5] it was 8 µg/mL (≈ 17.9 µM); against Staphylococcus aureus [6], 4 µg/mL (≈ 8.93 µM); in the data set on Staphylococcus aureus [7] it was 16 µg/mL (≈ 35.7 µM). Moreover, the MIC with Staphylococcus aureus [8] was determined as 8 µg/mL (≈ 17.9 µM); in the data set with Staphylococcus aureus [9] it was 8 µg/mL (≈ 17.9 µM); with Staphylococcus aureus [10], 8 µg/mL (≈ 17.9 µM); against Staphylococcus aureus [11], 4 µg/mL (≈ 8.93 µM); against Staphylococcus aureus [12] it was 8 µg/mL (≈ 17.9 µM); in the data set with Staphylococcus aureus [13], 8 µg/mL (≈ 17.9 µM). Moreover, in data set [18], the CC50 at 72 h is 50 µg/mL (≈ 112 µM). For the same compound, the selectivity ratio in data set [19] was found to be 12.5.
For the compound `COc1ccc(-c2nc(Nc3ccc(-c4nc5cc([N+](=O)[O-])ccc5[nH]4)cc3)c3ccccc3n2)cc1OC`, the MIC with Escherichia coli is over 64 µg/mL; against Staphylococcus aureus [14], over 64 µg/mL; with Klebsiella pneumoniae, over 64 µg/mL; against Acinetobacter baumannii, over 64 µg/mL; in the data set with Pseudomonas aeruginosa it was over 64 µg/mL; in [15], 8 µg/mL (≈ 15.4 µM). For the same compound, the values for the MIC (in data set [16]; in data set [17]; in the data set on Mycobacteroides chelonae) were over 64 µg/mL, 4 µg/mL (≈ 7.71 µM) and 8 µg/mL (≈ 15.4 µM), respectively. For the same compound, the CC50 at 72 h in data set [18] was 100 µg/mL (≈ 193 µM). Besides, the selectivity ratio in data set [19] turned out to be 12.5.
